Values after ≈ are worked out from the molar mass of the structure shown.

Data set [1] in a line: Selectivity ratio of EC50 for human alpha3 nAChR to EC50 for rat alpha7 nAChR.
Data set [2] deals with CYP3A4 (Homo sapiens, UniProt P08684). The data set can be described thus: Inhibition of CYP3A4 at 3 uM by Gentest method. It counts as ADME.
The nature of data set [3]: Selectivity ratio of EC50 for human alpha1 nAChR to EC50 for rat alpha7 nAChR.
A short description of data set [4]: Solubility in ammonium acetate buffer at pH 7.4 by pseudothermodynamic equilibrium assay. It counts as physicochemical.
In another data set the target is CYP2C9 (Homo sapiens, UniProt P11712). The data set can be described thus: Inhibition of CYP2C9 at 3 uM by Gentest method. The data set is classed as ADME.
Chain of CYP2C9 (P11712 whole entry): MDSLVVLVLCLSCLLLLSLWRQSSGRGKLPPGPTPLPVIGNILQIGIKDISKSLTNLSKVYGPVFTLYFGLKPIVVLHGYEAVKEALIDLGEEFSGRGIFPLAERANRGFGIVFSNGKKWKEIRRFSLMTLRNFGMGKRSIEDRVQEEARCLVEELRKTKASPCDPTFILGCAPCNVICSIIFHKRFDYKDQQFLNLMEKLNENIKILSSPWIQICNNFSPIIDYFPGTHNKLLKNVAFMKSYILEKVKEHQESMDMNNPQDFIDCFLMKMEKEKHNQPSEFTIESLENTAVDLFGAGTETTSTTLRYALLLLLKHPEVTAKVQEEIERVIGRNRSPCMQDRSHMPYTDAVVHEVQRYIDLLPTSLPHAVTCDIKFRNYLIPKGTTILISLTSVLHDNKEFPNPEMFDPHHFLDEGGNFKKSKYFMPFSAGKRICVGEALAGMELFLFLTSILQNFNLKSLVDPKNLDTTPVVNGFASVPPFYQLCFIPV
Data set [5] concerns the target Neuronal acetylcholine receptor subunit alpha-7 (Rattus norvegicus, UniProt Q05941). The data set can be described thus: Agonist activity at rat alpha7 nAChR expressed in rat GH4C1 cells assessed as calcium flux by FLIPR. It counts as functional, cell-based, GH4-C1. The method in brief: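 Cells were loaded 40 min at 37 °C with 4 μM Fluo-4-AM in HBSS-HEPES pH 7.4 with probenecid. FLIPR Ca2+ flux was read for ~10 min after compound addition. MAX-MIN was normalized to positive control and fitted to a variable-slope sigmoid. Triplicate points from a single experiment.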

Data set [6] deals with CYP3A4. The data set can be described thus: Metabolic stability assessed as compound remaining after 1 hr in presence of human CYP3A4. It counts as ADME. The note with it: read-out: Stability.
In data set [7] the target is T1, 5-hydroxytryptamine receptor 3A (Homo sapiens, UniProt P46098).
T1 sequence (P46098 whole entry): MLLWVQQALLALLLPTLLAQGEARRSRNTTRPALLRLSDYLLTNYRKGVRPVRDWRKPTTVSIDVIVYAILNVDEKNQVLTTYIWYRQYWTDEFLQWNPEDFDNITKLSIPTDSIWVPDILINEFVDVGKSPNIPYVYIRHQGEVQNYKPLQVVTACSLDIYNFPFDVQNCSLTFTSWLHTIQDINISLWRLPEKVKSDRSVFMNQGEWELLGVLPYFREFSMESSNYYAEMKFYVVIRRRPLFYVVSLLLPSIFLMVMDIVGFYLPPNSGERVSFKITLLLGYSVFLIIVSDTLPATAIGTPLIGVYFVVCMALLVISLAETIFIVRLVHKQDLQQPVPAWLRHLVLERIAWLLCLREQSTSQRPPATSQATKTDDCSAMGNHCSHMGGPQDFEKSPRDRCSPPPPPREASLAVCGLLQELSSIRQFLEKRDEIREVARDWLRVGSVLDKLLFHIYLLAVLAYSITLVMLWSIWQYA
In words: Antagonist activity at human 5HT3A receptor expressed in HEK293 cells by FLIPR assay.

The target in the next data set is CYP2D6 (Homo sapiens, UniProt P10635). In words: Inhibition of CYP2D6 at 3 uM by Gentest method. It counts as ADME.
Chain of CYP2D6 (P10635 whole entry): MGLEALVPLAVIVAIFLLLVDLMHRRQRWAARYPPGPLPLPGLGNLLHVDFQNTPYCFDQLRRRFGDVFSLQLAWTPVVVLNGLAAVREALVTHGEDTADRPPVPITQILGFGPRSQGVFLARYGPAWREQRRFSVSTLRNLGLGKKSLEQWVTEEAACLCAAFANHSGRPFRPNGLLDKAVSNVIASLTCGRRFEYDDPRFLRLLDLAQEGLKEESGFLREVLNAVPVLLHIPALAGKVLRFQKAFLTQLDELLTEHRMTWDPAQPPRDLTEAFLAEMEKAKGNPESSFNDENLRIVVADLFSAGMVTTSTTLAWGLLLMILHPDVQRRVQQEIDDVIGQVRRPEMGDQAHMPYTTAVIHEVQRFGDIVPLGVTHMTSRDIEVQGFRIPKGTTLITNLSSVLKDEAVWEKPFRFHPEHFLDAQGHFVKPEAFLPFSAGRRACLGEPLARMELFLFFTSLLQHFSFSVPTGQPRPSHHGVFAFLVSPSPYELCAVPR
Data set [8] is described as follows: Intrinsic clearance in rat liver microsomes by LC-MS/MS analysis. It counts as ADME, Microsome. The method, boiled down: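 Rat liver microsomes (0.633 mg/mL protein in 0.1 M potassium phosphate pH 7.4 with EDTA) were incubated with test compound and NADPH regenerating agent for 15 min at 37 °C, against a time-0 control, in duplicate. Reactions were quenched with cold acetonitrile, centrifuged, and supernatants analyzed by LC-MS.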
For orientation: Microsomes from liver hold many membrane-bound enzymes, among them those of drug oxidation.

Chain of Neuronal acetylcholine receptor subunit alpha-7 (Q05941 whole entry): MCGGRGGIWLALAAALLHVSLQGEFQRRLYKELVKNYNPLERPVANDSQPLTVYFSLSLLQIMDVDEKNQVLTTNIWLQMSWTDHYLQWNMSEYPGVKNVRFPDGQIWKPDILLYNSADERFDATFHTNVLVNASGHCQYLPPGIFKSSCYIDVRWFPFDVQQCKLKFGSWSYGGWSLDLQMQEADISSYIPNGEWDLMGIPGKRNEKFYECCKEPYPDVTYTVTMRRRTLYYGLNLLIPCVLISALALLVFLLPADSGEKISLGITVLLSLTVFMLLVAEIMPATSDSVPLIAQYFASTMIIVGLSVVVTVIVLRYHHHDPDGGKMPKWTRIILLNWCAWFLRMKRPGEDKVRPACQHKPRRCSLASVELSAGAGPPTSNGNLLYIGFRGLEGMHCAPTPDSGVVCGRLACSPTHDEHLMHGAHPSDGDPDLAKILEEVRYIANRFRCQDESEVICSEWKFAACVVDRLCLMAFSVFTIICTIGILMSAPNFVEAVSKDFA
Chain of CYP3A4 (Homo sapiens, UniProt P08684) (P08684 whole entry): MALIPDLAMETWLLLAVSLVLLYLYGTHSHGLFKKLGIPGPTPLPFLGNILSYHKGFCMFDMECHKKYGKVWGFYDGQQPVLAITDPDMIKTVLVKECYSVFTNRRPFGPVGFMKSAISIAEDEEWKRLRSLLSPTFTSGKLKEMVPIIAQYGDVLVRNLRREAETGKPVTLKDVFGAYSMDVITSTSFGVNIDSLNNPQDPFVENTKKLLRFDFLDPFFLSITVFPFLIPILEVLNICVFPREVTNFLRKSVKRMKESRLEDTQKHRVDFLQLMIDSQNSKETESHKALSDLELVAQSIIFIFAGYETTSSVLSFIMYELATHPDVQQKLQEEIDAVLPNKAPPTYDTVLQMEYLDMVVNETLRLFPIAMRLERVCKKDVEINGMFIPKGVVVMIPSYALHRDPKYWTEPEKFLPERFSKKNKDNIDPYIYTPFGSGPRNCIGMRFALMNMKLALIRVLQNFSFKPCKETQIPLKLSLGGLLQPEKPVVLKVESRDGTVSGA

The term inhibition denotes the change of the read-out against control, counted positive when it falls. What is called solubility (thermodynamic) is the concentration in solution at equilibrium with solid. Broadly, the EC50 is the concentration needed to bring the measured effect to its halfway point. What is called IC50 is the concentration needed to halve the response being measured. A higher IC50 goes with lower potency. In the case of `COc1ccccc1-c1ccc(NC(=O)NCCCCN2CCCCC2)cc1`, the Ratio EC50 worked out at 1.1 in data set [1] and 7.7 in data set [3]. Further, the inhibition at 3 µM was 5% at CYP3A4 [2] and -2% on CYP2C9. The solubility (thermodynamic) in data set [4] was determined as 114 µM (≈ 43.5 µg/mL). Moreover, the EC50 in [5] came out at 140 nM. Moreover, in the data set with CYP3A4 [6], the remaining at 1 h is 100%. Also, the midpoint of inhibition in data set [7], the IC50, lay at 7800 nM.
On to `O=C(NCCCCN1CCCCC1)Nc1ccc(-c2cccnc2)cc1`, for which the concentration giving a half-maximal response (EC50) in data set [5] was determined as 120 nM.
For the molecule `O=C(NCCCCN1CCCCC1)Nc1ccc(-c2ccccc2F)cc1`, the Ratio EC50 amounted to 1.2 in [1] and 8.2 in data set [3]. For the same molecule, the figures for the inhibition at 3 µM against CYP3A4 [2] and at CYP2C9 were -17% and -1%, respectively. In [4], this molecule came in with a solubility (thermodynamic) of 95 µM (≈ 35.1 µg/mL). The concentration for a half-maximal effect (EC50) in data set [5] is 130 nM. Besides, the remaining at 1 h in the data set with CYP3A4 [6] was found to be 88%. The half-maximal inhibitory concentration (IC50) in data set [7] was 5700 nM.
`O=C(NCCCCN1CCCCC1)Nc1ccc(-c2ccc(F)nc2)nc1`: the Ratio EC50 in [1] and in data set [3] was over 30 each time. In addition, the results for the inhibition at 3 µM against CYP3A4 [2], on CYP2C9 and on CYP2D6 were -19%, -10% and 8%, respectively. Also, the thermodynamic solubility in [4] was 205 µM (≈ 76.1 µg/mL). Besides, in data set [5], the EC50 worked out at 530 nM. For the same molecule, the remaining at 1 h in the data set on CYP3A4 [6] stood at 100%. For the same molecule, the IC50 in data set [7] is over 30000 nM.
As for `O=C(NCCCCN1CCCCC1)Nc1ccc(-c2ccccc2F)nc1`, the values for the Ratio EC50 in data set [1] and in data set [3] were 5.6 and over 30, respectively. For the same molecule, the inhibition at 3 µM is -3% against CYP3A4 [2] and -10% against CYP2C9. Also, the solubility (thermodynamic) in data set [4] turned out to be 196 µM (≈ 72.6 µg/mL). The concentration for a half-maximal effect (EC50) in data set [5] was determined as 150 nM. The remaining at 1 h in the data set on CYP3A4 [6] came out at 100%. Besides, the IC50 in data set [7] was over 30000 nM.
Take `O=C(NCCCCN1CCCCC1)Nc1ccc(-c2ccccn2)nc1`: the Ratio EC50 was 9.88 in data set [1] and over 30 in data set [3]. In addition, the inhibition at 3 µM against CYP3A4 [2] was 0%; against CYP2C9 it was -3%; on CYP2D6 it was 22%. The molecule further came in with a thermodynamic solubility in [4] of 171 µM (≈ 60.4 µg/mL). Further, the 50% effective concentration (EC50) in data set [5] is 390 nM. For the same molecule, the remaining at 1 h in the data set with CYP3A4 [6] worked out at 100%. Also, the IC50 in [7] is over 30000 nM.
For the molecule `O=C(NCCCCN1CCCCC1)Nc1ccc(-c2ccccn2)cc1`, the Ratio EC50 in data set [1] is 5; in [3] it was over 30. For the same molecule, the inhibition at 3 µM against CYP3A4 [2] is -2%; against CYP2C9 it was 0%; at CYP2D6, 15%. For the same molecule, in data set [4], the thermodynamic solubility came to 153 µM (≈ 53.9 µg/mL). The 50% effective concentration (EC50) in data set [5] is 130 nM. In addition, in the data set on CYP3A4 [6], the remaining at 1 h came out at 97%. This molecule also yielded a half-maximal inhibitory concentration (IC50) in data set [7] of over 30000 nM.
Consider `COc1ccccc1-c1ccc(NC(=O)NCCCCN2CCCCC2)cn1`, for which the Ratio EC50 is 3.9 in [1] and over 30 in data set [3]. Besides, the inhibition at 3 µM on CYP3A4 [2] came out at 8%; against CYP2C9, 6%; against CYP2D6, 8%. This molecule showed a thermodynamic solubility in [4] of 174 µM (≈ 66.6 µg/mL). In addition, the EC50 in data set [5] amounted to 230 nM. Also, the remaining at 1 h in the data set on CYP3A4 [6] amounted to 88%. The molecule further came in with an IC50 in data set [7] of over 30000 nM.
For `O=C(NCCCCN1CCOCC1)Nc1ccc(-c2cccnc2)cc1`, the EC50 in [5] turned out to be 490 nM.
For the molecule `O=C(NCCCCN1CCCCC1)Nc1ccc(-c2ccc(F)nc2)cc1`, the Ratio EC50 in [1] was 1.2; in [3], over 30. Also, the results for the inhibition at 3 µM at CYP3A4 [2] and against CYP2C9 were -22% and -18%, respectively. Besides, the solubility (thermodynamic) in [4] worked out at 158 µM (≈ 58.5 µg/mL). The concentration giving a half-maximal response (EC50) in data set [5] is 120 nM. The remaining at 1 h with CYP3A4 [6] is 100%. In [7], this molecule registered a 50% inhibitory concentration (IC50) of over 30000 nM.
With `O=C(CCCCN1CCCCC1)Nc1ccc(-c2cccnc2)cc1`, the concentration giving a half-maximal response (EC50) in [5] was determined as 350 nM.
On the same count and under the same terms, in the case of `O=C(CCCCCN1CCCCC1)Nc1ccc(-c2cccnc2)cc1` it was 890 nM.
`O=C(NCCCCN1CCCCC1)Nc1ccc(-c2ccccc2)cc1`: the Ratio EC50 is 2.8 in data set [1] and over 30 in [3]. This molecule showed a thermodynamic solubility in [4] of 108 µM (≈ 38 µg/mL). The inhibition at 3 µM on CYP2C9 is 2%. Besides, the half-maximal effective concentration (EC50) in [5] amounted to 260 nM. Also, the remaining at 1 h with CYP3A4 [6] stood at 100%. The molecule further gave an IC50 in [7] of 7900 nM.
In the case of `O=C(NCCCCN1CCCCC1)Nc1ccc(-c2ccc(F)cc2)cc1`, the Ratio EC50 came out at 1.7 in [1] and 8 in data set [3]. Further, the inhibition at 3 µM against CYP3A4 [2] is -13%; on CYP2C9, -16%. Besides, the solubility (thermodynamic) in [4] came to 20 µM (≈ 7.39 µg/mL). Further, in the data set with CYP3A4 [6], the remaining at 1 h worked out at 100%. This molecule displayed an IC50 in data set [7] of 5800 nM.
For orientation: microsomal CLint means the capacity of the preparation to metabolise the compound, expressed as a volume cleared per time. A lower microsomal CLint goes with greater metabolic stability. Consider `O=C(NCCCCN1CCCCC1)Nc1ccc(-c2ccccc2)nc1`, for which the Ratio EC50 is 10.1 in [1] and over 30 in data set [3]. The inhibition at 3 µM on CYP3A4 [2] was -21%; on CYP2C9 it was -4%; against CYP2D6, 6%. This molecule came in with a solubility (thermodynamic) in [4] of 193 µM (≈ 68 µg/mL). Also, in [5], the concentration for a half-maximal effect (EC50) stood at 120 nM. In the data set with CYP3A4 [6], the remaining at 1 h is 100%. The IC50 in data set [7] was over 30000 nM. The same molecule gave a microsomal CLint in [8] of 18 µL/min/mg.

The record behind these values is ChEMBL document CHEMBL1155527 (J Med Chem, 2010).
